ChEMBL document CHEMBL3804766, “Discovery of Dual Inhibitors for Wild Type and D816V Mutant of c-KIT Kinase through Virtual and Biochemical Screening of Natural Products” (J Nat Prod, 2016)

Experiments:
[1] = biological target: Mast/stem cell growth factor receptor Kit (Homo sapiens, UniProt P10721, D816V); test: Inhibition of N-terminal GST-His-tagged c-KIT (544 to 976 amino acids) D816V mutant (unknown origin) expressed in Sf9 insect cells using poly[Glu:Tyr] (4:1) as substrate preincubated for 20 mins followed by [33P-gamma]ATP addition and subsequent inhibition for 2 hrs by radiometric assay
Sequence of Mast/stem cell growth factor receptor Kit (Homo sapiens, UniProt P10721, D816V) (P10721 26-976 D816V limits assumed): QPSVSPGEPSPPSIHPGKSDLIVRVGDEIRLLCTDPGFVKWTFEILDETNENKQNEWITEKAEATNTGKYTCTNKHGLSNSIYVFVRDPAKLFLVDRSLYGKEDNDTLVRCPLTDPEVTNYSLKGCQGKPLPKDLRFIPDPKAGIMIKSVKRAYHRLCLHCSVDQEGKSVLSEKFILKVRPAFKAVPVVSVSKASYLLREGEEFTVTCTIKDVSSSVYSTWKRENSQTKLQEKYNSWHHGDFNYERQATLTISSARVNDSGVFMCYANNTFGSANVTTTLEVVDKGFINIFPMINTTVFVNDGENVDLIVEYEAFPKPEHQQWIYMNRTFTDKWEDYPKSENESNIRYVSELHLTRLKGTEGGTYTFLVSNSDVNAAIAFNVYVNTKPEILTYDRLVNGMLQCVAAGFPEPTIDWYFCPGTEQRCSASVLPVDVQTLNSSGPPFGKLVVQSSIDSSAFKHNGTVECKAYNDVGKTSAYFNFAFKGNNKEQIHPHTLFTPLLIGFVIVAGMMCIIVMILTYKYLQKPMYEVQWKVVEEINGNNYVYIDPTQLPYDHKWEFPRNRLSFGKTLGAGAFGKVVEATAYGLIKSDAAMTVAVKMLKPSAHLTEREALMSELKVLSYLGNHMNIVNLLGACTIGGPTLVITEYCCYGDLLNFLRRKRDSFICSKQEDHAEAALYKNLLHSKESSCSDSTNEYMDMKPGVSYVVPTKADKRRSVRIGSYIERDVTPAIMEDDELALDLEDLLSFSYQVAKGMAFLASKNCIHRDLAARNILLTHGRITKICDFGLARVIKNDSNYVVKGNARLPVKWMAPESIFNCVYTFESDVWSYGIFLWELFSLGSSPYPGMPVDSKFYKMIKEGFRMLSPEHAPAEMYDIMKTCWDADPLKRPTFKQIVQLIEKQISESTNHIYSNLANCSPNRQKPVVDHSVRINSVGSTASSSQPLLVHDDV
In short: (§1)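 Compounds were serially diluted in DMSO and preincubated with enzyme for 20 min at RT. Final ATP was 1 μM. Reaction ran 2 h at RT, read by filter binding. Percent activity was taken relative to DMSO, and IC50 came from curve fitting.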

[2] = system: Mast/stem cell growth factor receptor Kit (Homo sapiens), P10721 [D816V]; test: Inhibition of c-KIT D816V mutant (unknown origin) expressed in HEK293 cells assessed as remaining activity at 100 uM incubated for 1 hr with shaking by qPCR method relative to control; type: cell-based
Sequence of Mast/stem cell growth factor receptor Kit (Homo sapiens), P10721 [D816V] (P10721 whole entry D816V): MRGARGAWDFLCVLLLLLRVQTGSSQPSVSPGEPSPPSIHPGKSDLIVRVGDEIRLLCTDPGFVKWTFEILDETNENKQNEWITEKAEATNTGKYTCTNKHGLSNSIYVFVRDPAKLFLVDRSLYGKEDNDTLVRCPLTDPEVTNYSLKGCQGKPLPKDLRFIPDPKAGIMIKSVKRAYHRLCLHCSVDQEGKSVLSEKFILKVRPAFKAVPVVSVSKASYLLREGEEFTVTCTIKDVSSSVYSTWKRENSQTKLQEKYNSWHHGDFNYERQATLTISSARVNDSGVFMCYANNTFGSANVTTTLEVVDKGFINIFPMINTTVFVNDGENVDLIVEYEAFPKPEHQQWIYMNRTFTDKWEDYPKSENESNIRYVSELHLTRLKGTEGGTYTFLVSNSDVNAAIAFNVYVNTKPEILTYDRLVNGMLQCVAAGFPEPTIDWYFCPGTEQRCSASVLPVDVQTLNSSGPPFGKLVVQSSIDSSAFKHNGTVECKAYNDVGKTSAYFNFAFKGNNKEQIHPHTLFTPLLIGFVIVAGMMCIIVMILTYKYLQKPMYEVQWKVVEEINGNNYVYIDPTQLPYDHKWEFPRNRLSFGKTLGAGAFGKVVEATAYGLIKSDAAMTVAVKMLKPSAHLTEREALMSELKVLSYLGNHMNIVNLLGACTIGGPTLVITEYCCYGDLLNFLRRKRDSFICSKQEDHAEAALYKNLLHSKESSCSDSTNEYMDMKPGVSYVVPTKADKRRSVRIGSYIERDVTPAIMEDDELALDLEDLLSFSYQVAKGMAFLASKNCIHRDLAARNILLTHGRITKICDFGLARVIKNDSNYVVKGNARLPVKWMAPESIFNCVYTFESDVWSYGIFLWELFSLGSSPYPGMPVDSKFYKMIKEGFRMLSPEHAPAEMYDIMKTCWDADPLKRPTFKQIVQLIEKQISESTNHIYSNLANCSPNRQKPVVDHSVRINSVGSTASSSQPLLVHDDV
In short: (§2)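 Competition binding assay run at a single 100 μM concentration, added from 40× DMSO stocks. Tagged kinase was combined with immobilized biotinylated ligand on streptavidin magnetic beads in SeaBlock/0.17× PBS/0.05% Tween 20/6 mM DTT for 1 h at RT with shaking. Beads were washed, then eluted with 0.5 μM free ligand for 30 min. Eluted kinase was quantified by qPCR as percent of control.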

[3] = biological target: T1, Mast/stem cell growth factor receptor Kit (Homo sapiens, UniProt P10721); test: Inhibition of wild type c-KIT (unknown origin) expressed in T7-phage infected Escherichia coli BL21 assessed as remaining activity at 100 uM incubated for 1 hr with shaking by qPCR method relative to control; in short: as §2
T1 sequence (P10721 whole entry, the tested form may be a part): as the sequence (P10721 whole entry D816V) above, with V816D counted along it

[4] = biological target: T1, Mast/stem cell growth factor receptor Kit; test: Inhibition of wild type His-tagged c-KIT (544 to 976 amino acids) (unknown origin) expressed in insect cells using poly[Glu:Tyr] (4:1) as substrate preincubated for 20 mins followed by [33P-gamma]ATP addition and subsequent inhibition for 2 hrs by radiometric assay; in short: as §1
Homo sapiens = species: Homo sapiens; test: Selectivity ratio of IC50 for wild type His-tagged c-KIT (544 to 976 amino acids) (unknown origin) to IC50 for N-terminal GST-His-tagged c-KIT (544 to 976 amino acids) D816V mutant (unknown origin)

| IC50 [1] [nM] | Activity [2] [%] | Kinase binding remaining, % of control [3] [%] | IC50 [4] [nM] | Ratio IC50 (Homo sapiens) | SMILES |
| --- | --- | --- | --- | --- | --- |
| 500 | 0 | 1 | 7800 |  | COc1c(O)c(O)c2oc(-c3ccccc3)cc(=O)c2c1OC |
|  | 15 | 12 |  |  | O=C1c2c(O)cc(O)cc2O[C@H](c2ccc(O)c(O)c2)[C@H]1O |
| 1400 | 15 | 0 | 15600 | > 10 | COc1ccc(/C=C2\Oc3cc(O)ccc3C2=O)cc1 |
| 600 | 3 | 0 | 1500 |  | COc1ccc(-c2cc(=O)c3c(O)c(OC)c(O)cc3o2)cc1 [PECTOLINARIGENIN] |
